Results taken from ChEMBL document CHEMBL1629579, “Correlating echinocandin MIC and kinetic inhibition of fks1 mutant glucan synthases for Candida albicans: implications for interpretive breakpoints” (Antimicrob Agents Chemother, 2009).
In brackets after ≈: the same amount, converted by molar mass. Numbered stars: 1 amine (or outer) side, 2 acyl side, 3 side chain; on linkers, the order of the positions; unused ones are H or OH. Bridge positions count the residues as written; N and C are the ends. Square brackets hold non-standard residues; d marks the D form. Peptide text beside a SMILES is read from it. * marks the point of attachment. hTyr(3S-OH,4S-OH,3'-OSO3H) = N[C@H](C(=O)O)[C@H](O)[C@@H](O)c1ccc(O)c(OS(=O)(=O)O)c1; pTerphenylCO(4''-OnC5H11) = CCCCCOc1ccc(-c2ccc(-c3ccc(C(=O)*)cc3)cc2)cc1; Orn(4R-OH,5R-OH) = O=C([C@H](C[C@@H](O)[C@@H](O)N[*:3])N[*:1])[*:2]; hTyr(3S-OH,4S-OH) = N[C@H](C(=O)O)[C@H](O)[C@@H](O)c1ccc(O)cc1; Pro(3S-OH,4S-Me) = C[C@H]1CN[C@H](C(=O)O)[C@H]1O; X1 = CCCCCOc1ccc(-c2cc(-c3ccc(C(=O)*)cc3)no2)cc1; Gln(3R-OH) = NC(=O)C[C@@H](O)[C@H](N)C(=O)O; Hyp = O=C(O)[C@@H]1C[C@@H](O)CN1

Legend:
[1] = system: Candida albicans; test: Antimicrobial activity against Candida albicans SC5314 by M27-A3 method; format: functional
How it was run: (§1)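 Broth microdilution per CLSI M27-A3 in RPMI 1640, with and without 50% human serum, in triplicate. C. krusei ATCC 6258 and C. parapsilosis ATCC 22019 served as quality-control strains. MIC reported as arithmetic mean of three repetitions on separate days.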

[2] = system: Candida albicans; test: Antimicrobial activity against Candida albicans 36082 by M27-A3 method; format: functional; how it was run: as §1
[3] = system: Candida albicans; test: Antimicrobial activity against Candida albicans 90028 by M27-A3 method; format: functional; how it was run: as §1
[4] = system: Candida albicans; test: Antimicrobial activity against Candida albicans 177 harboring FKS1 T1922C mutant gene and FKS1 hotspot1 F641S mutant gene by M27-A3 method; format: functional
How it was run: (§2)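 Broth microdilution per CLSI M27-A3 in RPMI 1640, done in triplicate on three separate days. Each strain was tested with and without 50% human serum. C. krusei ATCC 6258 and C. parapsilosis ATCC 22019 served as QC strains. Arithmetic means are reported, and geometric means were used for comparison.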

[5] = system: Candida albicans; test: Antimicrobial activity against Candida albicans 2762 harboring FKS1 T1922C mutant gene and FKS1 hotspot1 F641S mutant gene by M27-A3 method in presence of 50% human serum; format: functional; how it was run: as §2
[6] = system: Candida albicans; test: Antimicrobial activity against Candida albicans 205 harboring FKS1 T1933C mutant gene and FKS1 hotspot1 S645P mutant gene by M27-A3 method in presence of 50% human serum; format: functional; how it was run: as §2
[7] = system: Candida albicans; test: Antimicrobial activity against Candida albicans 5415 harboring FKS1 T1933C mutant gene and FKS1 hotspot1 S645P mutant gene by M27-A3 method; format: functional; how it was run: as §2
[8] = system: Candida albicans; test: Antimicrobial activity against Candida albicans 89 harboring FKS1 C1934A mutant gene and FKS1 hotspot1 S645Y mutant gene by M27-A3 method in presence of 50% human serum; format: functional; how it was run: as §2
[9] = system: Candida albicans; test: Antimicrobial activity against Candida albicans 149 harboring FKS1 G1942T mutant gene and FKS1 hotspot1 D648Y mutant gene by M27-A3 method in presence of 50% human serum; format: functional; how it was run: as §2
[10] = Inhibition of Candida albicans 2762 1,3-beta-D-glucan synthase subunit FKS1p T1922C mutant
How it was run: (§3)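 Enzyme is product-entrapped 1,3-β-D-glucan synthase, enriched from membranes of each strain grown at 37°C with shaking in YPD broth to early stationary phase. Filtration polymerization assay uses [3H]UDPG, started by adding enzyme and run 60 min at 25°C. Echinocandins are added as serial dilutions, with 1% DMSO controls for anidulafungin. IC50 is from a variable-slope sigmoidal fit; values are triplicate arithmetic means.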

[11] = Inhibition of Candida albicans 85 1,3-beta-D-glucan synthase subunit FKS1p C1934T mutant; how it was run: as §3
[12] = Inhibition of Candida albicans 149 1,3-beta-D-glucan synthase subunit FKS1p G1942T mutant; how it was run: as §3
[13] = Inhibition of Candida albicans 90 1,3-beta-D-glucan synthase subunit FKS1p G4082R mutant; how it was run: as §3
[14] = system: Candida albicans; test: Activity at Candida albicans 3795 1,3-beta-D-glucan synthase subunit FKS1p
How it was run: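 Glucan synthase from cells grown at 37°C with vigorous shaking to early stationary phase in YPD. Membrane enzyme enriched by product entrapment. Serial echinocandin dilutions; ANF controls held 1% DMSO. Reaction started by adding enzyme, run 60 min at 25°C in a filtration polymerization assay, stopped on ice. IC50 from a variable-slope sigmoidal fit; means of three repetitions on separate days.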

[15] = system: Candida albicans; test: Activity at Candida albicans 119 1,3-beta-D-glucan synthase subunit FKS1p T1921C mutant
How it was run: (§4)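 Product-entrapped 1,3-β-D-glucan synthase from cells grown in YPD at 37°C to early stationary phase. Wells held 50 mM HEPES pH 7.5, 10% glycerol, 1.5 mg/ml BSA, 25 mM KF, 1 mM EDTA, 25 μM GTP-γ-S, 1 μg enzyme and [3H]UDPG (0.015–2 mM). Reactions ran 60 min at 25°C. Vmax and Km came from Lineweaver-Burke plots, in triplicate.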

[16] = system: Candida albicans; test: Activity at Candida albicans 122 1,3-beta-D-glucan synthase subunit FKS1p C1946A mutant; how it was run: as §4
[17] = system: Candida albicans; test: Selectivity ratio of Ki for Candida albicans 119 1,3-beta-D-glucan synthase subunit FKS1p T1921C mutant to Ki for Candida albicans SC5314 wild type 1,3-beta-D-glucan synthase subunit FKS1p
[18] = system: Candida albicans; test: Selectivity ratio of Ki for Candida albicans 177 1,3-beta-D-glucan synthase subunit FKS1p T1922C mutant to Ki for Candida albicans SC5314 wild type 1,3-beta-D-glucan synthase subunit FKS1p
[19] = system: Candida albicans; test: Selectivity ratio of Ki for Candida albicans 2762 1,3-beta-D-glucan synthase subunit FKS1p T1922C mutant to Ki for Candida albicans SC5314 wild type 1,3-beta-D-glucan synthase subunit FKS1p
[20] = system: Candida albicans; test: Selectivity ratio of Ki for Candida albicans 205 1,3-beta-D-glucan synthase subunit FKS1p T1933C mutant to Ki for Candida albicans SC5314 wild type 1,3-beta-D-glucan synthase subunit FKS1p
[21] = system: Candida albicans; test: Selectivity ratio of Ki for Candida albicans 5415 1,3-beta-D-glucan synthase subunit FKS1p T1933C mutant to Ki for Candida albicans SC5314 wild type 1,3-beta-D-glucan synthase subunit FKS1p
[22] = system: Candida albicans; test: Selectivity ratio of Ki for Candida albicans 89 1,3-beta-D-glucan synthase subunit FKS1p C1934A mutant to Ki for Candida albicans SC5314 wild type 1,3-beta-D-glucan synthase subunit FKS1p
[23] = system: Candida albicans; test: Selectivity ratio of Ki for Candida albicans 85 1,3-beta-D-glucan synthase subunit FKS1p C1934T mutant to Ki for Candida albicans SC5314 wild type 1,3-beta-D-glucan synthase subunit FKS1p
[24] = system: Candida albicans; test: Selectivity ratio of Ki for Candida albicans 121 1,3-beta-D-glucan synthase subunit FKS1p G4082A mutant to Ki for Candida albicans SC5314 wild type 1,3-beta-D-glucan synthase subunit FKS1p
[25] = system: Candida albicans; test: Selectivity ratio of Ki for Candida albicans 194 1,3-beta-D-glucan synthase subunit FKS1p C1934T/G4082R mutant to Ki for Candida albicans SC5314 wild type 1,3-beta-D-glucan synthase subunit FKS1p
[26] = system: Candida albicans; test: Selectivity ratio of Ki for Candida albicans 90 1,3-beta-D-glucan synthase subunit FKS1p G4082R mutant to Ki for Candida albicans SC5314 wild type 1,3-beta-D-glucan synthase subunit FKS1p
[27] = system: Candida albicans; test: Selectivity ratio of Ki for Candida albicans A15 1,3-beta-D-glucan synthase subunit FKS1p T1933Y mutant to Ki for Candida albicans SC5314 wild type 1,3-beta-D-glucan synthase subunit FKS1p
[28] = system: Candida albicans; test: Selectivity ratio of Ki for Candida albicans A15-10 1,3-beta-D-glucan synthase subunit FKS1p T1933C mutant to Ki for Candida albicans SC5314 wild type 1,3-beta-D-glucan synthase subunit FKS1p

CCCCCOc1ccc(-c2ccc(-c3ccc(C(=O)N[C@H]4C[C@@H](O)[C@@H](O)NC(=O)[C@@H]5[C@@H](O)[C@@H](C)CN5C(=O)[C@H]([C@@H](C)O)NC(=O)[C@H]([C@H](O)[C@@H](O)c5ccc(O)cc5)NC(=O)[C@@H]5C[C@@H](O)CN5C(=O)[C@H]([C@@H](C)O)NC4=O)cc3)cc2)cc1 [ANIDULAFUNGIN] ({pTerphenylCO(4''-OnC5H11)}-[Orn(4R-OH,5R-OH)]T[Hyp][hTyr(3S-OH,4S-OH)]T[Pro(3S-OH,4S-Me)]; lactam 1-C)
MIC [1]: 0.08 µg/mL (≈ 0.0702 µM)
MIC [2]: 0.03 µg/mL (≈ 0.0263 µM)
MIC [3]: 0.03 µg/mL (≈ 0.0263 µM)
MIC [4]: 0.83 µg/mL (≈ 0.728 µM)
MIC [5]: 4 µg/mL
MIC [6]: 8 µg/mL
MIC [7]: 2 µg/mL (≈ 1.75 µM)
MIC [8]: 8 µg/mL
MIC [9]: 4 µg/mL
IC50 [10]: 1.085 µg/mL (≈ 0.952 µM)
Ki [10]: 4.48127 µg/mL (≈ 3.93 µM)
IC50 [11]: 0.787 µg/mL (≈ 0.69 µM)
Ki [11]: 0.44593 µg/mL (≈ 0.391 µM)
IC50 [12]: 0.0933 µg/mL (≈ 0.0818 µM)
Ki [12]: 0.17055 µg/mL (≈ 0.15 µM)
IC50 [13]: 0.0406 µg/mL (≈ 0.0356 µM)
Ki [13]: 0.0485 µg/mL (≈ 0.0425 µM)
Km [14]: 88 µM
Vmax [14]: 6.63 nmol/min
Km [15]: 54 µM
Vmax [15]: 2.54 nmol/min
Km [16]: 152 µM
Vmax [16]: 1.95 nmol/min
Ratio Ki [17]: > 100
Ratio Ki [18]: > 100
Ratio Ki [19]: > 100
Ratio Ki [20]: > 100
Ratio Ki [21]: > 100
Ratio Ki [22]: > 100
Ratio Ki [23]: > 100
Ratio Ki [24]: > 100
Ratio Ki [25]: > 100
Ratio Ki [26]: > 100
Ratio Ki [27]: > 100
Ratio Ki [28]: > 100

CCCCCOc1ccc(-c2cc(-c3ccc(C(=O)N[C@H]4C[C@@H](O)[C@@H](O)NC(=O)[C@@H]5[C@@H](O)[C@@H](C)CN5C(=O)[C@H]([C@H](O)CC(N)=O)NC(=O)[C@H]([C@H](O)[C@@H](O)c5ccc(O)c(OS(=O)(=O)O)c5)NC(=O)[C@@H]5C[C@@H](O)CN5C(=O)[C@H]([C@@H](C)O)NC4=O)cc3)no2)cc1 [MICAFUNGIN] (X1-[Orn(4R-OH,5R-OH)]T[Hyp][hTyr(3S-OH,4S-OH,3'-OSO3H)][Gln(3R-OH)][Pro(3S-OH,4S-Me)]; lactam 1-C)
MIC [1]: 0.05 µg/mL (≈ 0.0394 µM)
MIC [2]: 0.03 µg/mL (≈ 0.0236 µM)
MIC [3]: 0.03 µg/mL (≈ 0.0236 µM)
MIC [4]: 1 µg/mL (≈ 0.787 µM)
MIC [5]: 16 µg/mL
MIC [6]: 8 µg/mL
MIC [7]: 4 µg/mL (≈ 3.15 µM)
MIC [8]: 8 µg/mL
MIC [9]: 4 µg/mL
IC50 [10]: 1.693 µg/mL (≈ 1.33 µM)
Ki [10]: 1.44788 µg/mL (≈ 1.14 µM)
IC50 [11]: 0.4498 µg/mL (≈ 0.354 µM)
Ki [11]: 1.28919 µg/mL (≈ 1.01 µM)
IC50 [12]: 0.3755 µg/mL (≈ 0.296 µM)
Ki [12]: 0.48923 µg/mL (≈ 0.385 µM)
IC50 [13]: 0.07739 µg/mL (≈ 0.0609 µM)
Ki [13]: 0.26473 µg/mL (≈ 0.208 µM)
Km [14]: 88 µM
Vmax [14]: 6.63 nmol/min
Km [15]: 54 µM
Vmax [15]: 2.54 nmol/min
Km [16]: 152 µM
Vmax [16]: 1.95 nmol/min

CC[C@H](C)C[C@H](C)CCCCCCCCC(=O)N[C@H]1C[C@@H](O)[C@@H](NCCN)NC(=O)[C@@H]2[C@@H](O)CCN2C(=O)[C@H]([C@H](O)CCN)NC(=O)[C@H]([C@H](O)[C@@H](O)c2ccc(O)cc2)NC(=O)[C@@H]2C[C@@H](O)CN2C(=O)[C@H]([C@@H](C)O)NC1=O [CASPOFUNGIN]
MIC [1]: 0.42 µg/mL (≈ 0.384 µM)
MIC [2]: 0.21 µg/mL (≈ 0.192 µM)
MIC [3]: 0.21 µg/mL (≈ 0.192 µM)
MIC [4]: 4 µg/mL (≈ 3.66 µM)
MIC [5]: 8 µg/mL
MIC [6]: 8 µg/mL
MIC [7]: 8 µg/mL (≈ 7.32 µM)
MIC [8]: 8 µg/mL
MIC [9]: 4 µg/mL
IC50 [10]: 0.91 µg/mL (≈ 0.832 µM)
Ki [10]: 0.49893 µg/mL (≈ 0.456 µM)
IC50 [11]: 0.4591 µg/mL (≈ 0.42 µM)
Ki [11]: 0.51933 µg/mL (≈ 0.475 µM)
IC50 [12]: 0.06822 µg/mL (≈ 0.0624 µM)
Ki [12]: 0.2 µg/mL (≈ 0.183 µM)
IC50 [13]: 0.02043 µg/mL (≈ 0.0187 µM)
Ki [13]: 0.14815 µg/mL (≈ 0.136 µM)
Km [14]: 88 µM
Vmax [14]: 6.63 nmol/min
Km [15]: 54 µM
Vmax [15]: 2.54 nmol/min
Km [16]: 152 µM
Vmax [16]: 1.95 nmol/min
